Legend:
Shigella dysenteriae = assay: Antibacterial activity against Shigella dysenteriae after 24 hrs by twofold broth dilution method; type: functional
In short: (§1)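 MIC by NCCLS-recommended twofold broth microdilution, run in triplicate. Strains: B. subtilis ATCC6633, E. coli DH52, M. luteus ATCC4698, P. vulgaris ATCC6896, S. dysenteriae, S. aureus ATCC25923, MRSA N315, C. albicans ATCC76615, C. mycoderma. References were chloromycin, norfloxacin and berberine for bacteria, and fluconazole for fungi.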

Candida [1] = assay: Antifungal activity against Candida mycoderma after 24 hrs by twofold broth dilution method; type: functional; in short: as §1
Staphylococcus aureus [2] = assay: Antibacterial activity against methicillin-resistant Staphylococcus aureus N315 after 24 hrs by twofold broth dilution method; type: functional; settings: N315, 24 h; in short: as §1
Escherichia coli [3] = assay: Antibacterial activity against Escherichia coli DH52 after 24 hrs by twofold broth dilution method; type: functional; settings: DH52, 24 h; in short: as §1
Proteus vulgaris = assay: Antibacterial activity against Proteus vulgaris after 24 hrs by twofold broth dilution method; type: functional; in short: as §1
Staphylococcus aureus [4] = assay: Antibacterial activity against Staphylococcus aureus ATCC 25923 after 24 hrs by twofold broth dilution method; type: functional; settings: ATCC 25923, 24 h; in short: as §1
Bacillus subtilis [5] = assay: Ratio of chloromycin MIC to compound MIC for Bacillus subtilis; type: functional
[6] = Stability of the compound at 30 to 80 degC after 30 mins by UV spectrophotometry; type: physicochemical; settings: 0.5 h
In short: (§2)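 Stability followed by UV spectrometry across pH 6.5–8.5 and temperatures 30–80 °C.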

[7] = Stability of the compound at pH 6.5 to 8.5 after 30 mins by UV spectrophotometry; type: physicochemical; settings: buffer, pH 6.5, 0.5 h; in short: as §2
Bacillus subtilis [8] = assay: Antibacterial activity against Bacillus subtilis after 24 hrs by twofold broth dilution method; type: functional; in short: as §1
[9] = Octanol-water partition coefficient, log P of the compound after 24 hrs by UV-Vis spectrophotometry; type: physicochemical
Staphylococcus aureus [10] = assay: Ratio of berberin MIC to compound MIC for Staphylococcus aureus ATCC 25923; type: functional
[11] = Solubility of the compound in phosphate buffer at pH 7.5 after 20 hrs by UV spectrophotometry; type: physicochemical
In short: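 Phosphate buffer pH 7.5 added to solid; suspension sonicated 10 min, then shaken at room temperature for 20 h and centrifuged. Supernatant concentration read by UV absorbance against a regression calibration curve (278 and 340 nm).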

Escherichia coli [12] = assay: Ratio of chloromycin MIC to compound MIC for Escherichia coli DH52; type: functional
Micrococcus luteus = assay: Antibacterial activity against Micrococcus luteus ATCC 4698 after 24 hrs by twofold broth dilution method; type: functional; settings: ATCC 4698, 24 h; in short: as §1
Candida albicans = assay: Antifungal activity against Candida albicans after 24 hrs by twofold broth dilution method; type: functional; in short: as §1
Pseudomonas aeruginosa [13] = assay: Antibacterial activity against Pseudomonas aeruginosa after 24 hrs by twofold broth dilution method; type: functional
In short: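 Twofold broth dilution in 96-well microplates following NCCLS guidance; MIC read as the endpoint; tests run in triplicate.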

Staphylococcus aureus [14] = assay: Ratio of chloromycin MIC to compound MIC for Staphylococcus aureus ATCC 25923; type: functional
Albumin [15] = target: T1, Albumin (Homo sapiens, UniProt P02768); assay: Binding affinity to human serum albumin assessed as decrease in fluorescence quenching at 286K by UV-Vis spectroscopy; type: ADME; settings: isolated protein
T1 sequence (P02768 whole entry): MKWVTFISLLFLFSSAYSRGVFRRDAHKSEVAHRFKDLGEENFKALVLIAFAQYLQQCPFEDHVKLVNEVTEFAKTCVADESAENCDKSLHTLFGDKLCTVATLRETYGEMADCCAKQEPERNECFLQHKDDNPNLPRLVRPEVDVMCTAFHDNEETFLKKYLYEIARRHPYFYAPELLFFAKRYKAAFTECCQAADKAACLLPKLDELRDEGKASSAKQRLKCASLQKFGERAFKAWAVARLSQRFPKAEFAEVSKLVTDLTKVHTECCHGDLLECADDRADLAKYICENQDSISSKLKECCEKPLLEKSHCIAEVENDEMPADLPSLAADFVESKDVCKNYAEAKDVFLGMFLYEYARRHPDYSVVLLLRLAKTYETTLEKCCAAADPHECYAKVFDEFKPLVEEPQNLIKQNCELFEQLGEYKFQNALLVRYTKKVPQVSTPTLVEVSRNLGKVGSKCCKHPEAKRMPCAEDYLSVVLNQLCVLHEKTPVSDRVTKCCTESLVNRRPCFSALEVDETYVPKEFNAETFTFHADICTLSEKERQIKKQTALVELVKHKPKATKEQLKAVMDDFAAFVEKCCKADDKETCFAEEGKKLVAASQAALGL
In short: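 Fluorescence of HSA fixed at 1.0 × 10^-5 mol L^-1, titrated with compound in 0.2 × 10^-5 mol L^-1 steps. Excitation 295 nm, emission scanned 300–450 nm, slits 2.5 nm, 1.0 cm quartz cells. Spectra recorded at several temperatures (286, 295, 298, 304, 310 K are cited in places). Data fitted by Stern–Volmer, modified Stern–Volmer and Scatchard equations to give binding constants and site number.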

Albumin [16] = target: T1, Albumin; assay: Binding affinity to human serum albumin by UV-Vis spectrophotometry; type: ADME; settings: isolated protein
In short: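 HSA UV–vis absorption spectrum compared with the difference spectrum of HSA–compound complex minus compound at equal concentration; recorded at room temperature in 1.0 cm quartz cells.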

Pseudomonas aeruginosa [17] = assay: Ratio of clinafloxacin MIC to compound MIC for Pseudomonas aeruginosa; type: functional
Candida [18] = assay: Ratio of fluconazole MIC to compound MIC for Candida mycoderma; type: functional
In short: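 MICs for the compound and for fluconazole against Candida mycoderma were measured in parallel by twofold broth microdilution in 96-well plates, following NCCLS guidance, in triplicate. The ratio was then taken from the two MICs.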

Compound | MIC (Shigella dysenteriae) [µg/mL] | MIC (Candida [1]) [µg/mL] | MIC (Staphylococcus aureus [2]) [µg/mL] | MIC (Escherichia coli [3]) [µg/mL] | MIC (Proteus vulgaris) [µg/mL] | MIC (Staphylococcus aureus [4]) [µg/mL] | Stability [6] | Stability [7] | MIC (Bacillus subtilis [8]) [µg/mL] | logP at 24 h [9] | solubility at 20 h [11] [µg/mL] | MIC (Micrococcus luteus) [µg/mL] | MIC (Candida albicans) [µg/mL] | MIC (Pseudomonas aeruginosa [13]) [µg/mL] | also measured
COc1ccc2cc3[n+](cc2c1OCCN(CCn1cncc1[N+](=O)[O-])Cc1ccccc1Cl)CCc1cc2c(cc1-3)OCO2.[Cl-] | 8 | 32 | 8 | 4 | 16 | 2 | Stable | Stable | 4 | 0.56 | 86.4 | 32 | 4 | 8 | Ratio (Bacillus subtilis [5]): 4; Ratio (Staphylococcus aureus [10]): 8; Ratio (Escherichia coli [12]): 4; Ratio (Staphylococcus aureus [14]): 8
COc1ccc2cc3[n+](cc2c1OCCN(CCn1cncc1[N+](=O)[O-])Cc1ccc(F)cc1F)CCc1cc2c(cc1-3)OCO2.[Cl-] | 4 | 1 | 16 | 8 | 4 | 8 | Stable | Stable | 32 | 0.52 | 98.1 | 8 | 8 | 8 | Activity (Albumin [15]): Active; Activity (Albumin [16]): Active; Ratio (Pseudomonas aeruginosa [17]): 2; Ratio (Candida [18]): 4
COc1ccc2cc3[n+](cc2c1OCCN(CCn1cnc([N+](=O)[O-])c1)Cc1ccc(Cl)cc1)CCc1cc2c(cc1-3)OCO2.[Cl-] | 128 | 16 | 64 | 64 | 64 | 32 | Stable | Stable | 64 | 0.48 | 64.8 | 32 | 64 | 64 | 
COc1ccc2cc3[n+](cc2c1OCCN(CCn1cnc([N+](=O)[O-])c1)Cc1ccccc1Cl)CCc1cc2c(cc1-3)OCO2.[Cl-] | 16 | 128 | 16 | 16 | 64 | 4 | Stable | Stable | 4 | 0.51 | 95.1 | 16 | 8 | 16 | 
COc1ccc2cc3[n+](cc2c1OCCN(CCn1cnc([N+](=O)[O-])c1)Cc1ccc(Cl)c(Cl)c1)CCc1cc2c(cc1-3)OCO2.[Cl-] | 4 | 64 | 64 | 16 | 16 | 16 | Stable | Stable | 32 | 0.53 | 88.5 | 16 | 16 | 16 | 
